In ChEMBL document CHEMBL3352568, “Synthesis and evaluation of in vitro antimycobacterial activity of novel 1H-benzo[d]imidazole derivatives and analogues” (Eur J Med Chem, 2015):
Values after ≈ are worked out from the molar mass of the structure shown.

The compounds below were run on Mycobacterium tuberculosis variant bovis (assay: Antimicrobial activity against Mycobacterium bovis by two-fold serial dilution method).
Assay type: functional
Outline: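 Classical test-tube successive two-fold dilution in Youmans' modification of Proskauer and Beck liquid medium with 10% bovine serum. Inocula from 14-day-old cultures. Compounds dissolved in ethylene glycol (stock 10 mg/mL), diluted in medium to 0.75–100 µg/mL. Incubated at 37 °C. MIC is the lowest concentration inhibiting growth relative to a compound-free control.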
Work on Fc1ccc2[nH]c(CCC3CCCCC3)nc2c1 yielded an MIC of 3.1 µg/mL (≈ 12.6 µM).
Clc1ccc2[nH]c(CCC3CCCCC3)nc2c1 was tested, and the MIC was 0.75 µg/mL (≈ 2.85 µM).
For Clc1cc2nc(CCCC3CCCCC3)[nH]c2cc1Cl, the MIC was 25 µg/mL (≈ 80.3 µM).
Cc1ccc2[nH]c(CCC3CCCCC3)nc2c1 showed an MIC of 12.5 µg/mL (≈ 51.6 µM).
O=[N+]([O-])c1ccc2[nH]c(CCC3CCCCC3)nc2c1 gave an MIC of 3.1 µg/mL (≈ 11.3 µM).
Cc1ccc2[nH]c(CCCc3ccccc3)nc2c1 was tested, and the MIC was 25 µg/mL (≈ 99.9 µM).
Cc1cc2nc(CCC3CCCCC3)[nH]c2cc1C showed an MIC of 0.75 µg/mL (≈ 2.93 µM).
In the case of Brc1ccc2[nH]c(CCC3CCCCC3)nc2c1, the MIC is reported as 0.75 µg/mL (≈ 2.44 µM).
Cc1cc2nc(CCCc3ccccc3)[nH]c2cc1C gave an MIC of 6.2 µg/mL (≈ 23.5 µM).
Cc1ccc2[nH]c(-c3cc(-c4ccccc4)ccn3)nc2c1 showed an MIC of 25 µg/mL (≈ 87.6 µM).
Fc1ccc2[nH]c(CCCC3CCCCC3)nc2c1 showed an MIC of 6.2 µg/mL (≈ 23.8 µM).
Clc1cc2nc(CCC3CCCCC3)[nH]c2cc1Cl was tested, and the MIC was 1.5 µg/mL (≈ 5.05 µM).
Clc1cc2nc(CCCc3ccccc3)[nH]c2cc1Cl showed an MIC of 3.1 µg/mL (≈ 10.2 µM).
